Laboratory results from publication PMC12804367 (ESMO Open, 2025).
Where “and” joins values, the source holds several entries; their conditions need not be identical. Identical values can stand only once. Entries after “also recorded” stand apart in the source; their conditions may differ. Marks after values point to notes of the source that are not given here.

Legend:
[1] = Japanese phase I study; cited from earlier work
[2] = system: advanced or metastatic solid tumors; experiment: Antitumor activity per RECIST v1.1; assay type: in vivo, human
Method in brief: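 Open-label, single-arm, 3 + 3 dose-escalation lead-in. Adults with advanced or metastatic solid tumors that had progressed on standard therapy and had ≥1 lesion per RECIST v1.1. Test compound given once daily (16 or 20 mg) or 4 days on/3 days off (24 or 28 mg) in 21-day cycles until progression or toxicity. Response, DCR and PFS were assessed in all dosed patients, with 95% CI.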

kinases = conditions: cited from earlier work
Plasma pharmacokinetics = assay type: in vivo, human
Method in brief: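 Dose-escalation patients had blood drawn predose and 0.5, 1, 2, 3, 4, 6 and 24 h post-dose on cycle 1 day 1, and on cycle 1 day 8 for once-daily dosing only. Plasma parameters came from noncompartmental analysis in patients with evaluable plasma concentration data. Values are geometric means with geometric CV%, plus day 8/day 1 accumulation ratios of Cmax and AUC0-24.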

[3] = system: patients with advanced solid tumors; conditions: all patients; cited from earlier work
[4] = system: refractory gastrointestinal cancers / advanced solid tumors; conditions: cited from earlier work
[5] = one patient, germline PTEN mutation, metaplastic breast cancer, 20 mg o.d.
[6] = cycle 1 day 1, 16 mg o.d., individual values (N = 2)
[7] = cycle 1 day 1, 20 mg o.d., N = 6, geometric mean (CV%)
[8] = cycle 1 day 1, 24 mg intermittent, N = 4, geometric mean (CV%)
[9] = cycle 1 day 1, 28 mg intermittent, N = 3, geometric mean (CV%)
[10] = cycle 1 day 8, 16 mg o.d., N = 3, geometric mean (CV%)
[11] = cycle 1 day 8, 20 mg o.d., N = 6, geometric mean (CV%)

SMILES: C[C@]1(O)C[C@@](N)(c2ccc(-c3nc4n(c3-c3ccccc3)COc3ccncc3-4)cc2)C1 [TAS-117]
- Accumulation of Cmax and AUC0-24 [1]: threefold to fourfold
- Median PFS ([2]; all cohorts, 95% CI 1.3-3.5 months): 2.7 months
- DCR ([2]; all patients, 95% CI 18.4% to 67.1%): 41.2%
- Patients with stable disease as best response ([2]; o.d. dosing, all at 20 mg): three
- Best overall response [2, 5]: stable disease
- Duration of stable disease / treatment, ongoing at data cut-off [2, 5]: 19.1 months
- Duration of stable disease / treatment as of manuscript drafting ([2]; one patient, germline PTEN mutation, metaplastic breast cancer, ongoing): > 3 years
- Objective response (RECIST v1.1, investigator assessment) ([2]; patients assessed, n = 15, dose escalation (all-comers)): None and no patients having a confirmed response
- Off-target inhibition of kinases (kinases): no observed off-target inhibition of kinases
- Total exposure per week, 16 mg o.d. compared with 24-mg intermittent dosing (Plasma pharmacokinetics; 16 mg o.d.): higher total exposure per week
- AUC0-24 (Plasma pharmacokinetics; [6]): 180.7 ng·h/mL and 244.3 ng·h/mL
- AUC0-last (Plasma pharmacokinetics; [6]): 180.7 ng·h/mL and 244.3 ng·h/mL
- Cmax (Plasma pharmacokinetics; [6]): 12.8 ng/mL and 14.5 ng/mL
- Tmax (Plasma pharmacokinetics; [6]): 3.05 h and 20.88 h
- AUC0-24 (Plasma pharmacokinetics; [7]): 333 (34.7) ng·h/ml
- AUC0-last (Plasma pharmacokinetics; [7]): 333 (34.7) ng·h/ml
- Cmax (Plasma pharmacokinetics; [7]): 21.5 (29.2) ng/ml
- Tmax (Plasma pharmacokinetics; cycle 1 day 1, 20 mg o.d., N = 6, median (range)): 2.06 (1.15-6.42) h
- AUC0-24 (Plasma pharmacokinetics; [8]): 412.8 (30.6) ng·h/ml
- AUC0-last (Plasma pharmacokinetics; [8]): 290.5 (86) ng·h/ml
- Cmax (Plasma pharmacokinetics; [8]): 23.2 (33.9) ng/ml
- Tmax (Plasma pharmacokinetics; cycle 1 day 1, 24 mg intermittent, N = 4, median (range)): 2 (1.98-3.65) h
- AUC0-last (Plasma pharmacokinetics; [9]): 426.3 (180.7) ng·h/ml
- Cmax (Plasma pharmacokinetics; [9]): 48.1 (35.9) ng/ml
- Tmax (Plasma pharmacokinetics; cycle 1 day 1, 28 mg intermittent, N = 3, median (range)): 2 (0.92-5.65) h
- AUC0-24 (Plasma pharmacokinetics; cycle 1 day 1, 28 mg intermittent, individual values (n = 2)): 754.4 ng·h/mL and 961.1 ng·h/mL
- AUC0-last (Plasma pharmacokinetics; [10]): 231.7 (157.2) ng·h/ml
- Cmax (Plasma pharmacokinetics; [10]): 33.3 (34.3) ng/ml
- Tmax (Plasma pharmacokinetics; cycle 1 day 8, 16 mg o.d., N = 3, median (range)): 4.08 (2-5.5) h
- AUC0-24 (Plasma pharmacokinetics; cycle 1 day 8, 16 mg o.d., individual value (n = 1)): 811.3 ^b ng·h/ml
- AUC0-24 (Plasma pharmacokinetics; [11]): 924 (54.5) ng·h/ml
- AUC0-last (Plasma pharmacokinetics; [11]): 924 (54.5) ng·h/ml
- Cmax (Plasma pharmacokinetics; [11]): 60.1 (58.8) ng/ml
- Tmax (Plasma pharmacokinetics; cycle 1 day 8, 20 mg o.d., N = 6, median (range)): 2.33 (1.02-5.58) h
- Exposure versus dose (Plasma pharmacokinetics; dose range 16-28 mg, cycle 1 day 1 and day 8): generally increased with increasing doses; also recorded: dose-dependent increases
- Tolerability of 24-mg o.d. dose level [3]: intolerable skin toxicities
- Patients who achieved a partial response ([4]; PIK3CA-mutant ovarian cancer): 1 patient
- Antitumor activity and toxicity ([4]; patients with refractory gastrointestinal cancers): limited antitumor activity and manageable toxicity
